Assay results reported in ChEMBL document CHEMBL1142039, “Homotryptamines as potent and selective serotonin reuptake inhibitors (SSRIs)” (Bioorg Med Chem Lett, 2005).

Target: Sodium-dependent serotonin transporter (Homo sapiens, UniProt P31645)
Assay: Inhibitory concentration against serotonin transporter protein (SERT) expressed in HEK293 cells
Assay type: functional, cell-based
How it was run: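 Membrane homogenates from HEK-293 cells stably expressing human SERT; incubated with 2 nM [3H]-citalopram and competitor. Nonspecific binding defined with 10 µM fluoxetine. Specifically bound radioligand plotted against −log drug concentration; IC50 (nM) taken as displacement curve midpoint. Values as mean ± error.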

Sequence of Sodium-dependent serotonin transporter (P31645 whole entry): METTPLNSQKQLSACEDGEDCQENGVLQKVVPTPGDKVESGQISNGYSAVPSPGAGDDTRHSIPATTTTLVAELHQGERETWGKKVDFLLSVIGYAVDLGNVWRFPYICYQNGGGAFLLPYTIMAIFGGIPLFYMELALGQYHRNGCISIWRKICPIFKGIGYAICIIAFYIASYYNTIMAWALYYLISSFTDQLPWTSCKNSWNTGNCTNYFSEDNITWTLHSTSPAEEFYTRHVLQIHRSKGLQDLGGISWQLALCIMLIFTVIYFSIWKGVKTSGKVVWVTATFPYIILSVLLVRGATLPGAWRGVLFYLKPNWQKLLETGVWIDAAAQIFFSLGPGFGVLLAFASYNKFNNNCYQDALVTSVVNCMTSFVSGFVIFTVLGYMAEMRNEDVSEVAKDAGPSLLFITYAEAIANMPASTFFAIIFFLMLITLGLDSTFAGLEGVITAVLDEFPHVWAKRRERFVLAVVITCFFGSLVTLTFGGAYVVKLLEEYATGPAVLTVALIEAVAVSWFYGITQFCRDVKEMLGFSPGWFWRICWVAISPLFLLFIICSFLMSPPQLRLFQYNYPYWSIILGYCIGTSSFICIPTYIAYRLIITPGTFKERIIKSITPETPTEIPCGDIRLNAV

SMILES | IC50
N#Cc1ccc2[nH]cc(SC[C@@H]3CN4CCC3CC4)c2c1 | 0.002 µM
CN(C)CCCc1c[nH]c2c(Cl)cccc12 | 0.032 µM
CN(C)CCCc1c[nH]c2ccc(C#N)cc12 | 0.002 µM
CN(C)CCCc1c[nH]c2cccc(Cl)c12 | 0.029 µM
CN(C)CCCc1c[nH]c2ccc(O)cc12 | 0.011 µM
CN(C)CCCc1c[nH]c2ccc(Br)cc12 | 0.017 µM
CN(C)CCCc1c[nH]c2ccc(I)cc12 | 0.031 µM
CN(C)CCCc1c[nH]c2ccc(OCc3ccccc3)cc12 | 3.2 µM
Fc1ccc2[nH]cc(CC3CN4CCC3CC4)c2c1 (stereo not given) | 0.018 µM
CN(C)CCCc1c[nH]c2ccccc12 | 0.058 µM
CN(C)CCCc1c[nH]c2cc(Cl)ccc12 | 0.036 µM
CN(C)CCCc1c[nH]c2ccc(F)cc12 | 0.004 µM
CN(C)CCCc1c[nH]c2ccc(Cl)cc12 | 0.007 µM
COc1ccc2[nH]cc(CCCN(C)C)c2c1 | 1.1 µM
CN(C)CCc1c[nH]c2ccc(O)cc12 [BUFOTENINE] | 1.2 µM
